In ChEMBL document CHEMBL4130379, “Design, synthesis and bioevaluation of antitubulin agents carrying diaryl-5,5-fused-heterocycle scaffold” (Eur J Med Chem, 2017):
Active and inactive are the calls of the source. The calls are words filed in the database; no cut-off is given here.

Tests used:
SGC-7901 [1] = assay: Antiproliferative activity against human SGC7901 cells after 72 hrs by MTT assay; format: functional, cell-based; conditions: SGC-7901, 72 h
In short: (§1)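 MTT assay on human SGC-7901 gastric adenocarcinoma, A549 lung adenocarcinoma and HT-1080 fibrosarcoma cells. The read-out was the half maximal inhibitory concentration (IC50). SMART and ABI were run in parallel as positive controls.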

A549 = assay: Antiproliferative activity against human A549 cells after 72 hrs by MTT assay; format: functional, cell-based; conditions: A549, 72 h; in short: as §1
HT-1080 = assay: Antiproliferative activity against human HT1080 cells after 72 hrs by MTT assay; format: functional, cell-based; conditions: HT-1080, 72 h; in short: as §1
Homo sapiens = species: Homo sapiens; assay: Induction of cytoplasmic microtubule network disassembly in human SGC7901 cells at 2 times antiproliferative IC50 after 48 hrs by DAPI staining-based immunofluorescence microscopic method; format: cell-based
SGC-7901 [2] = assay: Cell cycle arrest in human SGC7901 cells assessed as accumulation at sub-G1 phase at 0.044 uM after 6 to 72 hrs by propidium iodide staining-based flow cytometry; format: functional
In short: (§2)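 Time-course study in SGC-7901 cells treated with test agent. Cell cycle distribution (sub-G1, G0/G1, S, G2/M) and polyploidy were analysed by flow cytometry at successive time points.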

SGC-7901 [3] = assay: Cell cycle arrest in human SGC7901 cells assessed as accumulation at G2/M phase at 0.044 uM by propidium iodide staining-based flow cytometry; format: functional; conditions: TDE = time-dependent effect; in short: as §2
SGC-7901 [4] = assay: Cell cycle arrest in human SGC7901 cells assessed as decrease in cell levels at S phase at 0.044 uM after 6 to 72 hrs by propidium iodide staining-based flow cytometry; format: functional; in short: as §2
[5] = Inhibition of porcine brain tubulin polymerization preincubated for 1 min followed by GTP addition measured at 1 min intervals for 90 mins by spectrophotometric method
Sus scrofa = species: Sus scrofa; assay: as above
SGC-7901 [6] = assay: Cell cycle arrest in human SGC7901 cells assessed as induction of polyploidy at S phase at 0.044 uM after 24 hrs by propidium iodide staining-based flow cytometry; format: functional; in short: as §2
SGC-7901 [7] = assay: Cell cycle arrest in human SGC7901 cells assessed as decrease in cell levels at G0/G1 phase at 0.044 uM after 6 to 72 hrs by propidium iodide staining-based flow cytometry; format: functional; in short: as §2

| SMILES | IC50 (SGC-7901 [1]) [µM] | IC50 (A549) [µM] | IC50 (HT-1080) [µM] | also measured |
| --- | --- | --- | --- | --- |
| COc1cc(C(=O)c2csc(-c3ccccc3)n2)cc(OC)c1OC | 0.019 | 0.029 | 0.028 | Activity (Homo sapiens): Active |
| COc1cc(C(=O)c2c[nH]c(-c3ccccc3)n2)cc(OC)c1OC | 0.81 | 0.98 | 0.15 | – |
| COc1ccc(-c2cc3[nH]nc(-c4cc(OC)c(OC)c(OC)c4)n3n2)cc1 | 26.8 | 26.4 | 26.5 | – |
| COc1ccc(-c2nn3c(-c4ccc(OC)c(OC)c4OC)nnc3s2)cc1[N+](=O)[O-] | 32.5 | 33.8 | 35.1 | – |
| COc1ccc(-c2nnc3sc(-c4ccc(C)cc4)nn23)c(OC)c1OC | 0.186 | 0.803 | 0.089 | – |
| COc1ccc(-c2cc3[nH]nc(-c4cc(OC)c(OC)c(OC)c4)n3n2)cc1[N+](=O)[O-] | 48.3 | 58.2 | 35.6 | – |
| COc1ccc(-c2nn3c(-c4cc(OC)c(OC)c(OC)c4)nnc3s2)cc1[N+](=O)[O-] | 23.2 | 26.5 | 30.2 | – |
| Cc1ccc(-c2nn3c(-c4ccc5c(c4)OCO5)nnc3s2)cc1 | 24 | 27.7 | 26.8 | – |
| COc1cc(-c2n[nH]c3cc(-c4ccc(C)cc4)nn23)cc(OC)c1OC | 33.5 | 29.3 | 51.3 | – |
| COc1ccc(-c2cc3[nH]nc(-c4cc(OC)c(OC)c(OC)c4)n3n2)cc1N | 13.8 | 17.4 | 17.8 | – |
| COc1cc(-c2n[nH]c3cc(-c4ccc(Cl)cc4)nn23)cc(OC)c1OC | 6.12 | 1.21 | 6.81 | – |

Further lines, with some results ahead:

| IC50 (SGC-7901 [1]) [µM] | IC50 (A549) [µM] | IC50 (HT-1080) [µM] | SMILES | also measured |
| --- | --- | --- | --- | --- |
| 0.083 | 0.522 | 0.339 | COc1ccc(-c2nn3c(-c4ccc(OC)c(OC)c4)nnc3s2)cc1N | – |
| 22.1 | 26.9 | 27.3 | COc1ccc(-c2nnc3sc(-c4ccc(OC)c([N+](=O)[O-])c4)nn23)cc1 | – |
| 0.057 | 0.272 | 0.327 | COc1ccc(-c2nn3c(-c4ccc5c(c4)OCO5)nnc3s2)cc1N | – |
| 37.8 | 32.8 | 30.3 | COc1ccc(-c2nn3c(-c4ccc5c(c4)OCO5)nnc3s2)cc1[N+](=O)[O-] | – |
| 3.75 | 2.29 | 1.88 | COc1ccc(-c2nn3c(-c4ccc(OC)c(OC)c4OC)nnc3s2)cc1 | – |
| 0.022 | 0.029 | 0.027 | COc1ccc(-c2nn3c(-c4cc(OC)c(OC)c(OC)c4)nnc3s2)cc1N | Activity (SGC-7901 [2]): Active; Activity (SGC-7901 [3]): Tde; Activity (SGC-7901 [4]): Active; IC50 [5]: 0.77 µM; inhibition (Sus scrofa): Dose-dependent effect; Activity (SGC-7901 [6]): Active; Activity (SGC-7901 [7]): Active; Activity (Homo sapiens): Active |
| 0.062 | 0.082 | 0.073 | COc1ccc(-c2nn3c(-c4ccc(OC)c(OC)c4OC)nnc3s2)cc1N | – |
| 34.7 | 29.5 | 33 | COc1cccc(-c2nnc3sc(-c4ccc(OC)c([N+](=O)[O-])c4)nn23)c1 | – |
| 25.6 | 29.7 | 24.5 | COc1ccc(-c2nn3c(-c4ccc5c(c4)OCO5)nnc3s2)cc1 | – |
| 0.059 | 0.12 | 0.088 | COc1cccc(-c2nnc3sc(-c4ccc(OC)c(N)c4)nn23)c1 | – |
| 14.2 | 14.9 | 16.4 | COc1ccc(-c2nnc3sc(-c4ccc(OC)c(N)c4)nn23)cc1 | – |
| 37.7 | 30.4 | 32.8 | COc1ccc(-c2nnc3sc(-c4ccc(OC)c([N+](=O)[O-])c4)nn23)cc1OC | – |
